How the values were obtained:
[1] = test system: primary HGSC organoids; assay: Organoid drug-response profiling, whole panel; format: cell-based, human; conditions: 96 hours
Procedure, shortened: (§1)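 Patient-derived HGSC organoids were embedded in BME-2 droplets in 384-well ultralow-attachment plates and grown 7–10 days with medium changes every 2–3 days. Test compounds were added in five 10-fold dilutions, with DMSO and 10 μmol/L bortezomib as controls. After 96 h at 37°C, wells were stained 2 h with CellTox Green and Hoechst 33342 (5 μg/mL final) and imaged confocally. Survival was normalized to controls and fitted by four-parameter fit (bottom 0), mean ± SD, n = 2.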

[2] = test system: OV81-CP40 spheres; assay: 3D CellTiter-Glo cell viability assay of spheres; format: cell-based, human; conditions: OV81-CP40 grown in 3D (spheroids), 48 hours
Procedure, shortened: (§2)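 Cells (500) were seeded in MammoCult with proliferation supplement in ultralow-attachment 96-well plates to form spheres. Seven days after plating, the spheres were treated with the test compound. CellTiter-Glo 3D luminescence was read 48 h later. Dose–response curves were fitted by sigmoidal variable-slope fit.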

[3] = test system: OV231-CP30 spheres; assay: 3D CellTiter-Glo cell viability assay of spheres; format: cell-based, human; conditions: OV231-CP30 grown in 3D (spheroids), 48 hours
Procedure, shortened: as §2

[4] = test system: OV-UM32.1 cells; assay: 3D CellTiter-Glo cell viability assay; format: cell-based, human; conditions: OV-UM32.1, 3D, 48 hours
[5] = test system: OV-UM50.2 cells; assay: 3D CellTiter-Glo cell viability assay; format: cell-based, human; conditions: OV-UM50.2, 3D, 48 hours
[6] = test system: OV-UM52.1 cells; assay: 3D CellTiter-Glo cell viability assay; format: cell-based, human; conditions: OV-UM52.1, 3D, 48 hours
Procedure, shortened: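 Primary HGSC cells were grown as 3D spheres in MammoCult with supplement on ultralow-attachment plates and treated with a dose curve of test compound. CellTiter-Glo 3D luminescence was read after 48 h. Values were expressed relative to DMSO (mean ± SEM, n = 3). The curve was fitted with bottom constrained to 0 and top to 1.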

[7] = test system: OV81-CP40 cells; assay: CellTiter-Glo cell viability assay; format: cell-based, human
[8] = test system: OV231-CP30 cells; assay: CellTiter-Glo cell viability assay; format: cell-based, human; conditions: OV231-CP30, 48 hours, Fig. 2B
Procedure, shortened: (§3)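 2D culture in the cells' own medium in 96-well plates. Cells were treated with a dose curve of test compound one day after plating. CellTiter-Glo luminescence was read after 48 h. Viability was expressed as fold change to DMSO (mean ± SEM, n = 3). EC50 came from a sigmoidal variable-slope fit.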

[9] = test system: FT237 cells; assay: CellTiter-Glo cell viability assay; format: cell-based, human; conditions: nonmalignant fallopian tube secretory cell line FT237, 48 hours
Procedure, shortened: as §3

[10] = test system: FT194 cells; assay: CellTiter-Glo cell viability assay; format: cell-based, human; conditions: nonmalignant fallopian tube secretory cell line FT194, 48 hours
Procedure, shortened: as §3

[11] = test system: OV81-CP40 cells; assay: MTT cell viability assay; format: cell-based, human
[12] = test system: OV231-CP30 cells; assay: MTT cell viability assay; format: cell-based, human
[13] = test system: JHUEM7 cells; assay: MTT cell viability assay; format: cell-based, human; conditions: TNIK-null JHUEM7, 48 hours, Fig. 3K
[14] = test system: HEC1B cells; assay: MTT cell viability assay; format: cell-based, human; conditions: dose response up to 10 μmol/L, 48 hours, unable to generate an EC50
[15] = test system: P8_rAsc patient-derived organoid; assay: Organoid drug-response profiling; format: cell-based, human; conditions: 96 hours
Procedure, shortened: as §1

[16] = test system: P10_rPlfl patient-derived organoid; assay: Organoid drug-response profiling; format: cell-based, human; conditions: organoid P10_rPIfl, 96 hours
Procedure, shortened: as §1

[17] = test system: P12_rPer patient-derived organoid; assay: Organoid drug-response profiling; format: cell-based, human; conditions: 96 hours
Procedure, shortened: as §1

[18] = test system: panel of 377 human wild-type kinases; assay: Kinase selectivity profiling, KinaseProfiler; format: biochemical; conditions: of 377 human wildtype kinases
Procedure, shortened: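 Radiometric 33P transfer from [γ-33P]ATP to peptide/protein substrates was used, in 8 mmol/L MOPS pH 7.0 with 0.2 mmol/L EDTA and kinase-specific metal supplements. Lipid and atypical kinases were run by HTRF in HEPES buffer. […] Output was % activity remaining, with full inhibition set by reference inhibitors.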

[19] = test system: canonical Wnt pathway activation (reporter TOP-GFP) in OV81-CP40 cells; assay: TOP-GFP and FOP-GFP assay; format: cell-based, human; conditions: OV81-CP40, 6 hours, 20 mmol/L LiCl, […] NCB-0846 or 100 nmol/L NVP-2
Procedure, shortened: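 OV81-CP40 cells stably expressing lentiviral TOP-GFP or FOP-GFP reporters were plated and treated one day later for 6 h with LiCl and/or test compounds. Cells were harvested, PBS-washed and run by flow cytometry at 10,000 cells per sample, gating the top ~10% GFP-positive cells. Results were given as TOP/FOP, mean ± SEM, n = 3, by one-way ANOVA.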

[20] = test system: FT237 cells; assay: MTT cell viability assay; format: cell-based, human; conditions: FT237, 48 hours, nondeterminable up to highest dose, Supplementary Fig. S5D
[21] = OV81-CP40, MTT used to generate CI, Fig. 2D

Q: What does the source list for `N.N.O=C([O-])C1(C(=O)[O-])CCC1.[Pt+2]` [Carboplatin, carboplatin]?
A: survival ([1]; all 13 organoids tested, at 10 μmol/L): ≥ 50%; IC50 ([1]; five of the 13 organoids): < 100 µM; reduction in survival ([1]; only one organoid, at 100 μmol/L): greater than 70%

Q: How did the EC50 [2] turn out when `OC1CCC(Oc2cccc3cnc(Nc4ccc5nc[nH]c5c4)nc23)CC1` (stereo not shown) [NCB-0846] was run?
A: 0.71 µM

Q: What about the EC50 [3] of the same compound?
A: 1.59 µM

Q: And the EC50 [4]?
A: 4.33 µM

Q: What about the EC50 [5] of the same compound?
A: 1.6 µM

Q: What about the EC50 [6] of the same compound?
A: 2.61 µM

Q: And the EC50 ([7]; OV81-CP40, 48 hours, Fig. 2B)?
A: 0.465 µM

Q: And the EC50 ([7]; OV81-CP40, LiCl+-treated cells (20 mmol/L LiCl), 48 hours, Fig. 3A)?
A: 2.12 µM

Q: What about the EC50 ([7]; OV81-CP40, LiCl−-treated cells, 48 hours, Fig. 3A) of the same compound?
A: 0.585 µM

Q: And the EC50 ([7]; OV81-CP40 transfected with siCDK9 9, 48 hours, Fig. 5C)?
A: 0.161 µM

Q: What about the EC50 ([7]; OV81-CP40 transfected with siCDK9 11, 48 hours, Fig. 5C) of the same compound?
A: 0.143 µM

Q: What about the EC50 ([7]; OV81-CP40 transfected with siControl, 48 hours, Fig. 5C) of the same compound?
A: 0.399 µM

Q: What about the EC50 [8] of the same compound?
A: 0.584 µM

Q: And the “response of cell viability to dose curve” value [9]?
A: minimally responsive

Q: What about the “response of cell viability to dose curve” value [10] of the same compound?
A: minimally responsive

Q: What about the EC50 [11, 21] of the same compound?
A: 0.464 µM

Q: And the EC50 ([12]; OV231-CP30, MTT used to generate CI, Fig. 2D)?
A: 0.44 µM

Q: What about the “reduction in cell viability at maximal doses” value [13] of the same compound?
A: ~50%

Q: And the EC50 [14]?
A: > 10 µM

Q: What about the IC50 [15] of the same compound?
A: > 10 µM

Q: And the IC50 [16]?
A: > 10 µM

Q: What about the IC50 [17] of the same compound?
A: 4.03 µM

Q: What about the “number of kinase hits” value [18] of the same compound?
A: 175

Q: And the “TOP-GFP induction after LiCl addition” value [19]?
A: significantly decrease

Q: `N.N.[Cl][Pt][Cl]` [cisplatin] was tested. Which EC50 [4] did it give?
A: 12.9 µM

Q: What about the EC50 [5] of the same compound?
A: 22.2 µM

Q: What about the EC50 [6] of the same compound?
A: 9.63 µM

Q: And the EC50 [11, 21]?
A: non determinable (ND)

Q: Which results are given for `COC[C@@H](C)NC1CCC(Nc2cc(-c3cccc(NCC4(C#N)CCOCC4)n3)c(Cl)cn2)CC1` (stereo partly shown) [NVP-2]?
A: EC50 [2]: 0.0521 µM; EC50 [3]: 0.0603 µM; EC50 ([11]; OV81-CP40, 48 hours, Supplementary Fig. S5D): 0.0127 µM; EC50 [20]: > 0.08 µM; TOP-GFP induction after LiCl addition [19]: significantly decrease

Q: For `OC1CCC(Oc2cccc3cnc(Nc4ccc5nc[nH]c5c4)nc23)CC1` (stereo not shown) [NCB-0970], which EC50 ([11]; read-out: 48-hour EC50, OV81-CP40, 48 hours, Supplementary Fig. S2E) is on record?
A: 9.92 µM

Q: What about the EC50 ([12]; read-out: 48-hour EC50, OV231-CP30, 48 hours, Supplementary Fig. S2E) of the same compound?
A: 3.64 µM
